Results published in the EternaBench riboswitch data.

Tested on: MS2 coat protein
Assay: apparent Kd, MS2 coat protein; higher = weaker binding; RNA-MaP array; FMN 200 µM where present
Method in brief: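 The apparent Kd is the median of filtered binding-curve fits, one per cluster, to green signal normalised to red-channel RNA signal and control-cluster median Fmax. The clusters were on Illumina sequencing chips, and stalled E. coli RNA polymerase had transcribed the designs on them. Titration used SNAP-549-labelled MS2 coat protein from 0.7 or 1.5 nM, doubling to 3 µM, without and then with constant ligand, in 100 mM Tris-HCl pH 7.5, 80 mM KCl, 4 mM MgCl2, BSA, DTT, yeast tRNA and Tween-20.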

[1] = designed as: ON switch for flavin mononucleotide, no ligand
[2] = ligand present: flavin mononucleotide, designed as: ON switch for flavin mononucleotide
[3] = designed as: OFF switch for flavin mononucleotide, no ligand
[4] = ligand present: flavin mononucleotide, designed as: OFF switch for flavin mononucleotide

Row | Sequence | apparent Kd [1] [nM] | apparent Kd [2] [nM] | apparent Kd [3] [nM] | apparent Kd [4] [nM]
1 | GUUAACGCAUGAGGAUAUGCUCGCAUUUCAAGAGCAGAAGGUAUGUCUAUAGACAUGAGGAUCACCCAUGUAUUUAUCAUUGAA | 245 | 39.6 | – | –
2 | GCUCUAUGCUAGAAGGCGUGAAACAUGAGGAUCACCCAUGUCAAAGAAGUGAGGAUAUAGCAUAGAGCAAAAGUGCGAAAGCAC | 16.9 | 7.32 | – | –
3 | AAACUAGUAGAGGAUAUUCCAGGCAGUGUUUGAGAAGAAGGCUACACAUGAGGAUCACCCAUGUGGCCUGGUGG | – | – | 13.6 | 17.1
4 | AACGUUCGAGGAUAUGUGGCGCUGCACAUGAGGAUCACCCAUGUGAGGACUUGCAGCAUCACAGAAGGUGACCUGC | – | – | 94 | 84.6
5 | AUGAAGAAUUAAGGAUAUUGAUUACAUAUGUUUAACAUGAGGAUCACCCAUGUGGGUUGCGGUAUCGAGAAGGUAAAUUAAAAG | 198 | 178 | – | –
6 | CCGUGGCAAGGAUAUACAUAGGAGAGGAAGGCAAGAGGUGGACAUGAGGAUCACCCAUGUAGAAGGUGCAGAUC | – | – | 226 | 236
7 | GCCAUCGCAUGAGGAUAUGCUCGGGUUUCCCGAGCAGAAGGCAUGUCAUAAGACAUGAGGAUCACCCAUGUAGUUAAGAUGGCA | 813 | 35.9 | – | –
8 | UGUUGGAGCGAGAAGGGACGAUGGGAAGCUGUAAGCUGGCACUGUAGACAUGAGGAUCACCCAUGUCAGGAUAUUGCCGAACUA | – | – | 5.98 | 10.2
9 | UCGCUGCGAGGAUAUACAUGAGGAUCACCCAUGUACGGGUCCGGGUCUUUGUCGAUUGGUAGAAGGCGCAGUGA | – | – | 61.1 | 397
10 | UAUCAUUACACGAAGGAUAUCGAUAAUUGAACAUGAGGAUCACCCAUGUGAUAUAUUUUACAGUUCGAGAAGGUCGAGGGUGAAG | 35.6 | 18 | – | –
11 | AUCAGCCCGUCAGGAUAUACGUCACUGCGUCAGCAGUGUGGUAAGAUCACAUGAGGAUCACCCAUGUAGAAGGGACGAGCUGAU | – | – | 14.2 | 261
12 | GGAGCACAUGAAUACAUGAGGAUCACCCAUGUCAAAAGAUAUGAGGAUAUGGAUCGGAAAACGAUCUAGAAGGCAUAGUGCUCC | 28.8 | 6.98 | – | –
13 | UCUAUGCAGACCCUUAUAAAACAUGAGGAUCACCCAUGUGAGAGAAGGGCCUAACGGCAGAGAAGGCAGGAUAUCUUAUGAUGG | – | – | 7.46 | 12.9
14 | GGUGCGUUUGUGAGGAUAUGCUGGUCCUUGGUUCGGCAGAAGGCACAUGAGGAUCACCCAUGUGGUGUCGCACC | – | – | 94.6 | 51.5
15 | AAUAUAAGAGCUGGUAAAUAAAUCACAUGAGGAUCACCCAUGUAGGAUAUCAGCACGAUAAGUGCUGAGAAGGACAUCCAGCUC | – | – | 13.4 | 14.6
16 | GCGUAUGAAAAUAUGUCUGAGGGCAGAAGGCACAUGAGGAUCACCCAUGUAACGAUCUCUUCAAGUGAGGAUAUGUGCUCAUUG | – | – | 31.8 | 113
17 | CUCUACAUAGGAUAUACAUGAGGAUCACCCAUGUAUGUUUCGACAUGCGUUUACCUCGGUAGAAGGAUGUAGUA | – | – | 68.2 | 185
18 | AAAAAACAUGAGGAUCACCCAUGUAAGGAUAUGCAAAAAAAAAAAAAAAAAAAAAAAAGCAGAAGGUACAAAAA | – | – | 34.2 | 62
19 | CGAGUCGGUUGCCCUGCAGUACAUGAGGAUCACCCAUGUCGGAGAAGGUGCACAAAGGAAUCGGGCAAGGAUAUCCGGCGUGAA | – | – | 8.21 | 7.98
20 | CGGGAGUCAGGAUAUACGAACAUGUCGCCAGAUGUCAAGGUACAUGAGGAUCACCCAUGUAGAAGGGAGGAGGG | – | – | 60.5 | 32.7
21 | AUACACUUAGUGAGGAUAUCGUUUUCUUUACGGAUCGAGAAGGCACAUGAGGAUCACCCAUGUUUGACGUGAAU | – | – | 21.4 | 68.9

Row | Sequence | apparent Kd [1] [nM] | apparent Kd [2] [nM] | apparent Kd [3] [nM] | apparent Kd [4] [nM]
22 | GGAGACCUCACAGGAUAUGCUGGACUUUGUCCAGCAGAAGGGUGAACAUGAGGAUCACCCAUGUUGGUCUCCAAAAUAUUUAAU | 882 | 108 | – | –
23 | UCUGGUCGAGGAUAUAUAUGACGUGCUUCGGCACGAAGAUCACAUGAGGAUCACCCAUGUAGAAGGCGACCAGA | – | – | 130 | 1160
24 | CUCUAUCAUGUAGGAUAUGCGUGUCGAAGCUAUGCAGAAGGACAUGAGGAUCACCCAUGUCUUACUGUCUGCGGACGGACAGGG | – | – | 22.4 | 53.9
25 | UGAGCGACCACAGGAUAUACUUAGGAAGACCGAGUAGAAGGGUGGAAGAGCGUGCAGUGACAUGAGGAUCACCCAUGUGGUUGU | 156 | 70.1 | – | –
26 | UCAUGGUAGCAGGAUAUGCUUGUUUUUUUUUUUGCAGAAGGGCUUACAUGAGGAUCACCCAUGUGAGAGGUCUA | – | – | 14.5 | 21.6
27 | AAUAUGUUGCAGAAGGUUAUUUUUAUAACGAUCCACUUGACAUGAGGAUCACCCAUGUAAUUGUUGAAGGAUAUGCAAUAUAUU | – | – | 6.79 | 7.11
28 | AAAUGCCUGUCGAUGCUCGACAUGAGGAUCACCCAUGUACAGCAGGAUAUGCAGAACAACCUCGUGCAGAAGGGCUGUACCAAU | – | – | 54.3 | 157
29 | UGUUGUAUUACAGGAUAUCUAUUAUUUAUAUUUAGAGAAGGGUAUUCACAUGAGGAUCACCCAUGUAUAUACGAGGAAGUUGUG | 52.1 | 54 | – | –
30 | CCCUCACAUGAGGAUCACCCAUGUCAGGAUAUCUAGUCAGACAGUGUAGCACUAAUGAAGAGAAGGGACGUAUG | – | – | 25.6 | 26.8
31 | CCAUGACAAAGUCAUGGUUAACGAACAUGAGGAUCACCCAUGUAGGAUAUGCUACUCAAAGAGUAGCAGAAGGACAUGUGCCUU | – | – | 34.3 | 259
32 | CUCGUCUGGAAACGGAGCGGCCAACAUGAGGAUCACCCAUGUGAGGAUAUGCCUACUAAAAGUAGGCAGAAGGCGCAAUUGGCA | – | – | 20.3 | 36
33 | AAAUAAAAUAUAGGAUAUGGAAACAUGAGGAUCACCCAUGUAUGAUAAGAUAAAUAAUGAUAUAGCCAGAAGGAUACAAUAUAA | 31 | 38.3 | – | –
34 | GCCAGGAUGUGAGGAUAUGCUGAGGAUAACUCAGCAGAAGGCACAUGAGGAUCACCCAUGUACACUUAUCAUAAAUACCCUGGC | – | – | 11.9 | 16.3
35 | GCACUGGAUGUAGGAUAUCAGGACGAUAAGUCCUGAGAAGGACAUGAGGAUCACCCAUGUGAUUAUACCAGUGCAAAUAAUAUA | – | – | 30.7 | 274
36 | UCCCUGUGAGGAUAUCUCGUUCCGGUGAAAUUAGCUAGAUGGGAGAAGGCACAUGAGGAUCACCCAUGUGACGA | – | – | 22 | 26.6
37 | CGAGGAGGAGUGAGGAUAUCGUGUUCGAAAGAACGUGAGAAGGCACAUGAGGAUCACCCAUGUGAUACUUUUCG | – | – | 13.6 | 28.8
38 | GUAAACGAUCAGGAUAUAUCAAAUAAUAGCUUGAUAGAAGGGAUCACAUGAGGAUCACCCAUGUGAUCUUCUUU | – | – | 13.6 | 14.8
39 | GGAUGGUAGGGAGGAUAUGACAUGAGGAUCACCCAUGUGAAACGUCCUAGGUCAGAAGGCCCAUAAGUCAAAACCCAAAAUGUG | – | – | 16.7 | 153
40 | GUCAGCUCGAGAGGAUAUACAACACUGCUUCGGCAGUGUAUUAAGAUCACAUGAGGAUCACCCAUGUAGAAGGCACGAGCUGAU | – | – | 9.31 | 89.2
41 | ACUAUACGAGGAUAUGCUGUCAGUACUCAGAGGUUAAUGUGACAUGAGGAUCACCCAUGUAGAAGGCGUUUACU | – | – | 34.2 | 23.8
42 | GUCAGCUCGUGAGGAUAUACAACACUGCUUCGUCAGUGUAUUAAGAUCACAUGAGGAUCACCCAUGUAGAAGGCACGAGCUGAU | – | – | 12.2 | 211
